Experimental data taken from ChEMBL document CHEMBL3739299, “8-Hydroxyquinoline-based inhibitors of the Rce1 protease disrupt Ras membrane localization in human cells” (Bioorg Med Chem, 2016).
Active and inactive are the calls of the source. No cut-off for these calls is given here.

Key:
[1] = target: T1, CAAX prenyl protease 2 (Homo sapiens) (UniProt Q9Y256); assay: Inhibition of Rce1 in human HCT116 cells assessed as mislocalization of EGFP-K-Ras in plasma membrane at 25 uM after 20 hrs by fluorescence assay; conditions: HCT-116
T1 sequence (whole entry): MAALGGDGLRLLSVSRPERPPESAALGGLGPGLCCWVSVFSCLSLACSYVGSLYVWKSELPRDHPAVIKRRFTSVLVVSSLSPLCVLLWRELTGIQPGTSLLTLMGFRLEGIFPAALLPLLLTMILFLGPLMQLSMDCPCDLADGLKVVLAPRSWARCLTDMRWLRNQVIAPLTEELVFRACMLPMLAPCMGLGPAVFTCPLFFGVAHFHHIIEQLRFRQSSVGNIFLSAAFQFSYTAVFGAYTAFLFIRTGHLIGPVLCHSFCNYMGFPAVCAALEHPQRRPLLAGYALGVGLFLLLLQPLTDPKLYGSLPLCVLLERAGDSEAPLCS

[2] = Cytotoxicity against human HCT116 cells assessed as cell death at 25 uM after 20 hrs by celltiter blue assay (reference value: 0.4%); type: cell-based; conditions: hct-116, 20 h
Summary of the method: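 HCT-116 cells grown in DMEM with 10% FBS and 1% NEAA at 37 °C, 5% CO2, seeded 7 × 10^3 per well, exposed 20 h to 25 μM compound (0.4% DMSO vehicle; untreated control). CellTiter-Blue added for 4 h, fluorescence read at 560/590 nm. Values relative to untreated cells, mean of three independent experiments with SEM.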

[3] = target: T1, CAAX prenyl protease 2 (Homo sapiens); assay: Inhibition of human Rce1-mediated CaaX protease activity using […] and […] as substrate assessed as residual activity at 10 uM measured every 30 to 60 seconds for 60 mins
Summary of the method: (§1)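 Membranes from yeast SM3614 (ste24 rce1 null) overexpressing human Rce1, 0.25 mg/mL final in 200 mM Tris pH 7.5, 200 mM NaCl, 1 mg/mL BSA. […] Reaction started with 20 μM ABZ-KSKTKC(farnesyl)QLIM. Fluorescence (ex 320/em 420) read every 30–60 s for 60 min at 30 °C. Initial velocities trypsin-normalised; activity given as % of DMSO control.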

CAAX prenyl protease 2 = target: T2, CAAX prenyl protease 2 (Homo sapiens, UniProt Q9Y256); assay: Inhibition of human Rce1-mediated CaaX protease activity using ABZ-KSKTKC(farnesyl)QIIM and ABZ-KSKTKC(farnesyl)VIQI as substrate assessed as residual activity measured every 30 to 60 seconds for 60 mins
T2 sequence (Q9Y256 whole entry): T1 sequence (whole entry)
Summary of the method: as §1

[4] = system: Protein farnesyltransferase (Rattus norvegicus); assay: Inhibition of protein farnesyltransferase (rat) at 50 uM measured every 40 seconds for 60 mins
[5] = target: T3, CAAX prenyl protease 1 homolog (Homo sapiens) (UniProt O75844); assay: Inhibition of human FACE1-mediated CaaX protease activity at 10 uM measured every 30 to 60 seconds for 60 mins
T3 sequence (whole entry): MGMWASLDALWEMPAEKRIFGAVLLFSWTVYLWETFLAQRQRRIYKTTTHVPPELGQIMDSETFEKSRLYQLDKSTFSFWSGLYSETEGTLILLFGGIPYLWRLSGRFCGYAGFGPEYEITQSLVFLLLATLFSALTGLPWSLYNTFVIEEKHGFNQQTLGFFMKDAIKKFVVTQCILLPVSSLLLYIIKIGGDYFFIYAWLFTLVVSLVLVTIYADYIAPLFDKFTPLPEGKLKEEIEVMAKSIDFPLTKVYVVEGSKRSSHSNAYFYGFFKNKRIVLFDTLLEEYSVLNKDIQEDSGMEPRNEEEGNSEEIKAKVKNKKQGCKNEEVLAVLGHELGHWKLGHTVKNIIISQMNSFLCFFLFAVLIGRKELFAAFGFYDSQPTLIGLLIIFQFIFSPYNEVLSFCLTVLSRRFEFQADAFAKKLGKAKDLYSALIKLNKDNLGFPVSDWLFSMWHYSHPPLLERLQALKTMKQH
Summary of the method: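 Human Ste24 overexpressed in yeast strain SM3614 (ste24 rce1 null); membranes 0.25 mg/mL final in 200 mM Tris pH 7.5, 200 mM NaCl, 1 mg/mL BSA. Pretreated 15 min at 30 °C with 10 μM compound in duplicate, then 20 μM ABZ-KSKTKC(farnesyl)VIQL substrate added. Fluorescence (ex 320/em 420) read every 30–60 s for 60 min at 30 °C. Initial velocities normalised via trypsin-digest maximum fluorescence and expressed as % of DMSO control. SD shown.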

[6] = target: T1, CAAX prenyl protease 2 (Homo sapiens); assay: Effect on EGFP-H-Ras plasma membrane association in human HCT116 cells at 25 uM after 20 hrs by fluorescence assay; conditions: HCT-116
[7] = target: T1, CAAX prenyl protease 2 (Homo sapiens); assay: Effect on EGFP-N-Ras plasma membrane association in human HCT116 cells at 25 uM after 20 hrs by fluorescence assay; conditions: HCT-116

K-Ras plasma membrane association [1]	Activity [3]	IC50 (CAAX prenyl protease 2)	inhibition [4]	inhibition [5]	PM association [6]	PM association [7]	Compound	Cell death [2]
16%	23%	6.7 µM	inactive	inactive	–	–	O=C(O)c1ccc(NC(c2ccc(Br)cc2)c2ccc3cccnc3c2O)cc1 (stereo not drawn)	25%
–	39%	8.9 µM	inactive	inactive	14%	10%	Oc1c(C(Nc2ccccc2)c2ccccc2)ccc2cccnc12 (stereo not drawn)	< 10%
